# According to ChEMBL document CHEMBL4665785 (J Med Chem, 2020):
# Active and inactive are the calls of the source. The rule behind the calls is not given here.
# How the values were obtained:
# [1] = molecular target: T1, Cathepsin S (Homo sapiens, UniProt P25774); assay: Inhibition of recombinant human Cathepsin S expressed in baculovirus infected insect cells using Z-VVR-AMC as substrate preincubated for 15 mins followed by substrate addition and measured after 10 mins by fluorescence assay
# [2] = organism: Homo sapiens; assay: Selectivity ratio of inhibition of human liver Cathepsin B to inhibition of recombinant human Cathepsin S
# [3] = molecular target: Cathepsin B (Homo sapiens) (UniProt P07858); assay: Inhibition of human liver Cathepsin B using Z-VVR-AMC as substrate at 10 uM preincubated for 15 mins followed by substrate addition and measured after 10 mins by fluorescence assay relative to control; conditions: time 25.0 min
# [4] = molecular target: Procathepsin L (Homo sapiens) (UniProt P07711); assay: Inhibition of human liver Cathepsin L using Z-VVR-AMC as substrate at 10 uM preincubated for 15 mins followed by substrate addition and measured after 10 mins by fluorescence assay relative to control; conditions: time 25.0 min
# [5] = organism: Homo sapiens; assay: Selectivity ratio of inhibition of recombinant human Cathepsin K to inhibition of recombinant human Cathepsin S
# [6] = molecular target: T2, Cathepsin K (Homo sapiens) (UniProt P43235); assay: Inhibition of recombinant human Cathepsin K expressed in baculovirus infected insect cells using Z-FR-AMC as substrate at 10 uM preincubated for 15 mins followed by substrate addition and measured after 10 mins by fluorescence assay relative to control; conditions: time 25.0 min
# T2 sequence (whole entry): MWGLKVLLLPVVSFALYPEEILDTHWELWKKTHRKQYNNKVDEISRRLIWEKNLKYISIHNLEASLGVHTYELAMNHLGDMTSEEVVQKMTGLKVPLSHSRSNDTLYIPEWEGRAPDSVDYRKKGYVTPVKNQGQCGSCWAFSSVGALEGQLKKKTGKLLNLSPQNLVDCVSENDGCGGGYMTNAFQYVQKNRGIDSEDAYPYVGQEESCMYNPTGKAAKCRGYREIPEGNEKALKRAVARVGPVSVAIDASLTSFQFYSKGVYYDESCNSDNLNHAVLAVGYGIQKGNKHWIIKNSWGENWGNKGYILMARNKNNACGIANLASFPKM
# [7] = organism: Homo sapiens; assay: Selectivity ratio of inhibition of human liver Cathepsin L to inhibition of recombinant human Cathepsin S
# [8] = Permeability across apical to basal side in human Caco-2 cells at 1 uM measured up to 120 min by LC-MS analysis; type: ADME, cell-based; conditions: time <= 120, dose 1 µM, read-out: permeability
# [9] = molecular target: T1, Cathepsin S; assay: Inhibition of Cathepsin S in human Raji cells assessed as increase in Lip10 accumulation after 24 hrs by SDS-PAGE analysis; type: cell-based
# Summary of the method: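 Human Raji cells, an antigen-presenting B-lymphocyte line, used for the target-engagement read-out. Inhibition is scored as intracellular accumulation of the CatS substrate Lip10, the invariant-chain-derived propeptide.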
# [10] = molecular target: T2, Cathepsin K (Homo sapiens); assay: Inhibition of recombinant human Cathepsin K expressed in baculovirus infected insect cells using Z-FR-AMC as substrate up to 100 uM preincubated for 15 mins followed by substrate addition and measured after 10 mins by fluorescence assay relative to control; conditions: time 25.0 min
# T1 sequence (P25774 whole entry): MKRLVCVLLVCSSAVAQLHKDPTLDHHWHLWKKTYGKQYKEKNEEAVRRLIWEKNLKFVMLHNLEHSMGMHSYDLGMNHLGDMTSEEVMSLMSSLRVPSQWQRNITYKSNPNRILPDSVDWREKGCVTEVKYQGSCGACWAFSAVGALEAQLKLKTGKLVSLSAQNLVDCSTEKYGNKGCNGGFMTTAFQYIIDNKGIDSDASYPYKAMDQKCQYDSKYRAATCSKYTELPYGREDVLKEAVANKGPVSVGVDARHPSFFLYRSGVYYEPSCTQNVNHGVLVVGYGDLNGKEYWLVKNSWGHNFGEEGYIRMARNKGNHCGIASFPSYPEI
# Chain of Procathepsin L (Homo sapiens) (P07711 114-333 limits assumed): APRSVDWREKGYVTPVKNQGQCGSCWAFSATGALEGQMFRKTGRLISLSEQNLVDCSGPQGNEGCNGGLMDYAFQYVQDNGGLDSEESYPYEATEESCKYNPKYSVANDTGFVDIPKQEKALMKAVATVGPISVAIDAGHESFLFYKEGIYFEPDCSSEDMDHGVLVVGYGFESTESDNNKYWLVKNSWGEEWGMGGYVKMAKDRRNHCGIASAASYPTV
structure (smiles),measurement,setting,value
Cc1cc(CC(=O)N[C@@H](CS(=O)(=O)N2CCN(c3ccccn3)CC2)C(=O)NC2(C#N)CC2)on1,Ki,[1],0.345 nM
same,Selectivity ratio,[2],> 30000
same,inhibition,[3],< 8%
same,inhibition,[4],< 26%
same,Selectivity ratio,[5],> 30000
same,inhibition,[6],< 16%
same,Selectivity ratio,[7],> 30000
N#CC1(NC(=O)[C@H](CS(=O)(=O)N2CCN(c3ccccn3)CC2)Nc2cccnc2)CC1,Ki,[1],0.25 nM
same,"Papp A→B at 2 h, 1 µM",[8],0.33 ×10⁻⁶ cm/s
N#CC1(NC(=O)[C@H](CS(=O)(=O)N2CCN(c3ccccn3)CC2)NC(=O)Cc2cccs2)CC1,Ki,[1],0.2 nM
same,EC50,[9],1100 nM
same,"Papp A→B at 2 h, 1 µM",[8],0.4 ×10⁻⁶ cm/s
N#CC1(NC(=O)[C@@H](Cc2ccccc2)CS(=O)(=O)N2CCN(c3ccccn3)CC2)CC1,Ki,[1],290 nM
N#CC1(NC(=O)CCS(=O)(=O)N2CCN(c3ccccn3)CC2)CC1,Ki,[1],800 nM
CNC(=O)CCS(=O)(=O)N1CCN(c2ccc3nncn3n2)CC1,Ki,[1],700 nM
same,inhibition,[10],inactive
N#CC1(NC(=O)[C@H](CS(=O)(=O)C[C@H]2CCC(=O)N2)N[C@@H](c2ccc(F)cc2)C(F)(F)F)CC1,Ki,[1],≤ 100 nM
